Sampled rows, rich in hits. Any-hit rate of the full collection: about 9.8%.
WT yeast gro inh: growth inhibition of WT strain, primary screen, mitochondrial fusion inhibitor project, WT and mutant strains, chemical genetic | mitochondrial fusion phenotypic screen | AID 1362, 2008 | 190,000 tested, 2.1% active | inhibition, % at 10 µM; in the data active = inhibition above about 58%; tested in S. cerevisiae
PMI act: activators of human PMI, primary screen, biochemical, fluorescence intensity, near-Km mannose 6-phosphate; purified human PMI, coupled resazurin fluorescence, 20 min; stronger effect = higher value; 1 = vehicle control, 0 substrate-free wells; 190,000 tested, 0.005% active; activation factor at 20 µM; AID 1214, 2008;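 active = activation factor of 2 or more at 20 µM, relative to plate controls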
Calpain2 inh: inhibitors of pig calpain II, primary screen, biochemical, fluorogenic peptide substrate, 1536-well; purified calpain II, 30 min; inhibition, % at 16 µM; 220,000 tested, 0.37% active;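 active = inhibition above about 50%, limit read from the data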
Rad51 HR inh: human RAD51 strand exchange inhibitors, primary screen, biochemical, fluorescence | AID 1385, 2008 | inhibition, % at 10 µM | hRad51 DNA strand exchange, fluorescence dequenching | 200,000 tested, 0.085% active | DNA repair protein RAD51 homolog 1 (Homo sapiens), Q06609;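 active = inhibition above 40% at the single screening dose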
Target sequence (Q06609 whole entry, looked up): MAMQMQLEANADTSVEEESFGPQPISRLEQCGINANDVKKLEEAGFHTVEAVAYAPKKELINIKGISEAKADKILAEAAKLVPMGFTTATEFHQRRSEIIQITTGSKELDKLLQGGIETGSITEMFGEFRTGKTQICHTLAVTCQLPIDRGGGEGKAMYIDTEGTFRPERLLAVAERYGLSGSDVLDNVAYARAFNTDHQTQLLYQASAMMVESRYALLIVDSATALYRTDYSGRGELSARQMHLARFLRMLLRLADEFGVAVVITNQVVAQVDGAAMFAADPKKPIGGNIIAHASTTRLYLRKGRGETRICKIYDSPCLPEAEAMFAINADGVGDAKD
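Test system: preformed human Rad51 ssDNA filaments; also added: Donor/quencher-labelled 47-bp dsDNA substrate; doses: 10 µM final, single point; times: 37 °C 15-min filament assembly, 30-min compound preincubation, 15-min exchange; detection: FRET fluorescence dequenching, excitation 485 nm, emission 520 nm; read-out basis: Fluorescence-based percent inhibition, control- and blank-normalised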
Lmaj promast: Leishmania major promastigote growth inhibition, primary screen | 200,000 tested, 9% active | inhibition, % at 10 µM | Leishmania major promastigotes, resazurin fluorescence viability; in the data active = inhibition above about 50%;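 also: promastigotes grown with compound for 44 hours at 28 °C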
PMI act satM6P: human PMI activators, high substrate, primary screen, biochemical, fluorescence intensity, near-saturating mannose 6-phosphate; 190,000 tested, 0.34% active; activation factor at 20 µM; AID 1216, 2008; coupled PMI enzyme assay, resazurin fluorescence, 20 min; stronger effect = higher value; 1 = untreated enzyme, 0 = substrate-free blank;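 active = activation factor of 2 or more at 20 µM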
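test system = human PMI in coupled enzyme assay | medium = HEPES-buffered pH 7.4 with magnesium and detergent | also added = 1.0 mM mannose-6-phosphate substrate with 0.22 mM NADP+ | compound = 20 µM single dose | times = 20 min incubation at room temperature | measured by = resorufin fluorescence (Ex 544/Em 590 nm) from resazurin via diaphorase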
A number is an active result; - = inactive; . = no result given.

SMILES | WT yeast gro inh | PMI act | Calpain2 inh | Rad51 HR inh | Lmaj promast | PMI act satM6P
COc1ccc2c(c1)SCC/C2=C\CN1C(=O)CCC1=O | - | - | - | - | - | -
Cn1c(=O)oc2cc(S(=O)(=O)N3CCc4ccccc43)ccc21 | . | . | - | - | . | .
Cc1cccc(N2CCc3c2nc2ccc(Br)cc2c3N)c1 | - | - | - | - | 100.4 | -
Cc1ccc(NS(=O)(=O)c2cc(NC(=O)c3cc4c(s3)CCCC4)ccc2C)c(C)c1 | - | - | - | . | - | -
CCOc1ccc(OCC)c(NC(=O)CCCN2C(=S)NC(C)(C)CC2C)c1 (stereo not drawn) | - | - | - | - | - | -
CCOC(=O)N1CCN(CC(O)COC2CC(C)CC(C)(C)C2)CC1 (stereo not drawn) | - | - | - | - | 93 | -
CC12CCC(c3c(C(=O)Nc4nccs4)nn(-c4ccccc4)c31)C2(C)C (stereo not drawn) | 76.3 | - | - | - | 100.0 | -
CCOC(=O)C1(CCCc2ccccc2)CCN(Cc2nccn2CC)CC1 | 59 | - | - | . | 75 | -
O=C1C2ON(c3ccccc3)C(c3cccnc3)C2C(=O)N1c1ccccc1 (stereo not drawn) | - | - | - | - | - | -
COc1ccc(-c2noc(CCC(=O)NCCCN3CCC(Cc4ccccc4)CC3)n2)cc1 | - | - | - | - | 100 | -
O=c1oc2ccc(Br)cc2cc1-c1nc2ccccc2o1 | - | - | - | - | - | -
COc1cc(-c2nnc3sc(-c4ccco4)nn23)cc(OC)c1OC | - | - | - | - | - | -
CCOC(=O)C1CCN(C(=O)c2cc3cc(Br)ccc3oc2=O)CC1 | - | - | - | - | - | -
CC(=O)CCc1oc2c([N+](=O)[O-])cccc2c1-c1ccc(C)o1 | 69 | - | - | - | - | -
CN(C)CCNCCCOc1ccccc1-c1ccccc1 | - | - | - | - | 98 | -
Cc1ccc(N(CC(=O)Nc2ccc3c(c2)OCCO3)S(C)(=O)=O)cc1 | - | - | - | - | - | -
CC1=CC(=Nc2c(C)n(C)n(-c3ccccc3)c2=O)C=C(C)C1=O | - | - | - | - | 72 | -
CCOc1cc(S(=O)(=O)NCc2cccnc2)c(C)cc1C | - | - | - | . | - | -
CCn1c(/C=C/N(C(C)=O)c2ccccc2)[n+](CC)c2ccc(Cl)cc21 | - | - | - | . | - | -
COc1ccc(CN(C)C2CCCCC2)cc1 | - | - | - | - | 87.1 | -
O=S(=O)(Nc1cc(Sc2cccc3cccnc23)c(O)c2ccccc12)c1ccc(F)cc1 | - | - | - | - | 100 | -
O=C(CN(c1cccc(C(F)(F)F)c1)S(=O)(=O)c1ccc(Cl)c([N+](=O)[O-])c1)NCc1ccccc1 | - | - | - | - | 63 | -
c1ccc(N2CCN(c3nnnn3-c3ccccc3)CC2)cc1 | - | - | - | - | - | -
CCOC(=O)N1CCC(N2C(=O)c3ccccc3C2Nc2ccc(S(=O)(=O)N3CCCCC3)cc2)CC1 (stereo not drawn) | - | - | - | - | - | -
c1ccc(C(c2nnnn2C2CCCC2)N2CCN(c3nc4ccccc4s3)CC2)cc1 (stereo not drawn) | - | - | - | - | 95.0 | -
SMILES | WT yeast gro inh | PMI act | Calpain2 inh | Rad51 HR inh | Lmaj promast | PMI act satM6P
O=C(CSCC(=O)Nc1ccccc1)N/N=C/c1c(O)ccc2ccccc12 | - | - | - | . | 100 | -
CC(C)=NOc1nc(N(C)C)nc(N(C)C)n1 | - | - | - | - | - | -
CCC(c1nnc(SCC(=O)Nc2cc(Cl)ccc2C#N)n1C1CCCCC1)N(C)C (stereo not drawn) | - | - | - | - | 77 | -
COC(=O)c1c(C)oc(C)c1S(=O)(=O)N1CCOCC1 | . | . | - | - | . | .
Oc1ccc(N=Nc2nc(-c3ccccc3)c(-c3ccccc3)[nH]2)cc1 | 92.3 | - | - | - | 96.1 | -
CCCCC(CC)C(=O)Oc1ccc(O)c(C(C)(C)C)c1 (stereo not drawn) | 91.5 | - | - | - | - | -
COc1ccccc1NS(=O)(=O)c1cc(NC(=O)C2CCC2)ccc1N1CCCCC1 | . | . | - | . | . | .
COc1cccc(-c2cn3nc(C)c(C)nc3n2)c1 | - | - | - | - | - | 2.1
O=C(CN1CCN(Cc2ccc3c(c2)OCO3)CC1)Nc1ccc(F)cc1 | - | - | - | . | 97 | -
Cc1ccc(NC(=O)CN2CCCCCC2)cc1[N+](=O)[O-] | - | - | - | - | - | -
Cc1ccc(-c2[nH]c3ccccc3c2SCCNC(=O)c2ccc(S(=O)(=O)N3CCOCC3)cc2)cc1 | - | - | - | - | 99 | -
COC(=O)c1cccc(NC(=O)c2nn(C)c(=O)c3ccccc23)c1 | - | - | - | - | - | -
CCn1nc(C)c(CN2CCc3c([nH]c4ccccc34)C2c2ccc(F)c(OC)c2)c1C (stereo not drawn) | - | - | - | . | 74 | -
COc1ccc(CNC(=O)CN(CCC(C)C)S(=O)(=O)c2ccc3c(c2)OCCO3)cc1 | - | - | - | - | 79.8 | -
COc1ccccc1Nc1ccc(S(=O)(=O)N2CCCCC2)cc1[N+](=O)[O-] | - | - | - | - | - | -
COc1ccccc1Nc1cc(C(=O)N2CCc3ccccc3C2)c2ccccc2n1 | - | - | - | - | - | -
COc1ccccc1C(=O)NCC1CCN(c2ccc(S(=O)(=O)N3CCOCC3)cc2)CC1 | - | - | - | - | 99.6 | -
CCc1cccc(C)c1NC(=O)CSc1nc(-c2ccccc2F)nc2nc[nH]c12 | - | - | - | - | 62 | -
COc1cc(-c2nc3ccc4ccccc4c3c3c2CCC3)cc(OC)c1O | 97.9 | - | - | - | 98.9 | -
CC(NC(=O)c1ccc(F)cc1)C(=O)NC1=NCCS1 (stereo not drawn) | - | - | - | - | - | -
Fc1ccc(N2CN(Cc3cccnc3)CNC2=S)cc1 | . | . | - | - | . | .
O=C(NNS(=O)(=O)c1ccc(C(=O)NC2CCCC2)cc1)c1ccncc1 | - | - | - | - | - | -
CCCCNC(=O)N1CCN(C/C=C/c2ccccc2)CC1 | - | - | - | - | 52.5 | -
N#CCSc1nc2c(cc1C#N)CCCCCC2 | - | - | - | - | - | -
COc1ccc(C(=O)c2ccc(OC)c3cccc(O)c23)cc1OC | - | - | - | - | - | -
CCN(CC)S(=O)(=O)c1cc(-c2nn(C)c(=O)c3ccccc23)ccc1C | - | - | - | - | 87.1 | -
C=CCn1c(SCCN2CCCC2)nc2c([nH]c3ccccc32)c1=O | - | - | - | - | - | -
